From ChEMBL document CHEMBL3868588, “Emestrins: Anti-Cryptococcus Epipolythiodioxopiperazines from Podospora australis” (J Nat Prod, 2016)
In brackets after ≈: the same amount, converted by molar mass.

What was measured:
[1] = Antiproliferative activity against human DU145 cells; assay type: functional, cell-based; conditions: DU-145
Candida albicans = assay: Antifungal activity against Candida albicans ATCC 10231 measured after 24 hrs by resazurin-staining based serial dilution method; assay type: functional; conditions: ATCC 10231, 24 h
Summary of the method: (§1)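 Serial dilution per NCCLS guidance in 96-well plates with YM test medium (1% maltose extract, 0.2% yeast extract, 0.4% agar). Compounds in DMSO, diluted in growth medium; amphotericin B positive control. Incubated at 25 °C; C. albicans ATCC 10231 read at 24 h, C. neoformans H99 at 48 h. Visual end point, OD and PrestoBlue resazurin viability; MIC = lowest concentration giving 100% inhibition versus untreated control.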

Cryptococcus neoformans = assay: Antifungal activity against Cryptococcus neoformans H99 after 48 hrs by resazurin-staining based serial dilution method; assay type: functional; conditions: var grubii H99 ; summary of the method: as §1

For `COc1ccc2cc1Oc1cc(ccc1OC)[C@H](O)[C@]13SS[C@@]4(C(=O)N1C)[C@H](O)C1=COC=C[C@H](OC2=O)[C@H]1N4C3=O`, the IC50 [1] was 9.3 nM, the MIC (Candida albicans) was 6.4 µg/mL (≈ 10.4 µM) and the MIC (Cryptococcus neoformans) was 0.8 µg/mL (≈ 1.31 µM).

Molecule `COc1ccc2cc1Oc1cc(ccc1OC)[C@H](O)[C@]13SSS[C@@]4(C(=O)N1C)[C@H](O)C1=COC=C[C@H](OC2=O)[C@H]1N4C3=O` has an MIC (Candida albicans) of over 25.6 µg/mL and an MIC (Cryptococcus neoformans) of 6.4 µg/mL (≈ 9.93 µM).

Molecule `COc1ccc2cc1Oc1cc(ccc1OC)[C@H](O)[C@]13SSSS[C@@]4(C(=O)N1C)[C@H](O)C1=COC=C[C@H](OC2=O)[C@H]1N4C3=O` has an MIC (Candida albicans) of over 25.6 µg/mL and an MIC (Cryptococcus neoformans) of 25.6 µg/mL (≈ 37.8 µM).

In the case of `COc1ccc2cc1Oc1cc(ccc1OC)C(=O)O[C@H]1C=COC=C3[C@@H](O)[C@]45SS[C@](C2)(C(=O)N4[C@@H]31)N(C)C5=O`, the MIC (Candida albicans) is reported as over 25.6 µg/mL and the MIC (Cryptococcus neoformans) is reported as 1.6 µg/mL (≈ 2.68 µM).

Work on `C[C@@H]1[C@H](O)[C@@H](C)/C=C/C=C/C=C/C=C/C=C/C=C/C=C/[C@H](O[C@@H]2O[C@H](C)[C@@H](O)[C@H](N)[C@@H]2O)C[C@@H]2O[C@](O)(C[C@@H](O)C[C@@H](O)[C@H](O)CC[C@@H](O)C[C@@H](O)CC(=O)O[C@H]1C)C[C@H](O)[C@H]2C(=O)O` [AMPHOTERICIN B] yielded an MIC (Candida albicans) of 1.6 µg/mL (≈ 1.73 µM) and an MIC (Cryptococcus neoformans) of 0.8 µg/mL (≈ 0.866 µM).
